Test results published in PubChem BioAssay.
The source made the active and inactive calls.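 How the source made its calls, unless noted: active means viability at or under a set limit in both replicates, limit being median viability minus 3 SD (cut at about 48% in these data, passing the limit was not always enough); inconclusive means at or under the limit in just one replicate; inactive means at or above the limit in both replicates.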

Legend:
[1] = HUVEC growth inhibition – cell-based, human, primary screen (AID 575;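 active means viability at or below 30% in both replicate assays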;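 further: 100% = median of untreated cell wells with 0.1% DMSO on each plate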); details: HUVEC proliferation, CellTiter-Glo luminescence, 72 h; at 10 µM; stronger effect = lower value
Outline: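 Timing: 72 h treatment at 37 °C; material: HUVEC primary cells; technique: CellTiter-Glo luminescence measuring cellular ATP; controls: vehicle and MePR control wells; measure: percent of median DMSO-control luminescence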

[2] = H69AR cell proliferation blockers – human, duplicate replicates, primary screen (AID 580); details: H69AR lung tumor cells viability, ATP luminescence, 72 h; at 10 µM; stronger effect = lower value;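 further: 100% = mean luminescence of untreated wells and 0% = no signal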
[3] = MRP1 drug-resistance reversers in H69AR cells – cell-based, doxorubicin co-treatment, pilot screen (AID 601;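 active means viability loss from added drug above about 55%, and viability with drug at most 40%, in both replicates, limit read from the data, passing the limit was not always enough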); details: CellTiter-Glo, 72 h, at 10 µM; for differential viability (reversal): stronger effect = higher value
[4] = yeast transport mutant growth inhibition pilot in 384-well plates, post-Golgi transport modulator project (AID 636; in the data active means inhibition above about 31%); details: absorbance 615 nm, about 18 h, stronger effect = higher value
[5] = growth suppression of yeast trafficking mutant, preliminary HTS, modulators of trafficking downstream of Golgi apparatus project, 1536-format plate, OD 615 nm (AID 637; in the data active means inhibition above about 30%); details: yeast transport mutant growth, absorbance 615 nm, 18 h; stronger effect = higher value
[6] = H69AR cells + 2 uM doxorubicin, measured here: viability with 2 uM doxorubicin, stronger effect = lower value
[7] = H69AR cells, compound alone cytotoxicity

Compound: O=C(O)c1ccccc1S
- viability [1]: 84.4% (inactive)
- viability [2]: 74.7% (inactive)
- differential viability (reversal) ([3]; H69AR cells + 2 uM doxorubicin): 6.9% (inactive)
- viability [3, 6]: 67.8%
- viability [3, 7]: 74.7%
- inhibition [4]: -2.34% (inactive)
- inhibition [5]: 3.5% (inactive)

Compound: Cc1nc(SCC(=O)c2c[nH]c3ccccc23)n[nH]1
- viability [1]: 81.1% (inactive)
- viability [2]: 95.9% (inactive)
- differential viability (reversal) ([3]; H69AR cells + 2 uM doxorubicin): 14.5% (inactive)
- viability [3, 6]: 81.4%
- viability [3, 7]: 95.9%
- inhibition [4]: -7.5% (inactive)
- inhibition [5]: -0.32% (inactive)

Compound: COc1ccccc1-n1cnnc1SCC(=O)c1ccc[nH]1
- viability [1]: 106% (inactive)
- viability [2]: 108% (inactive)
- differential viability (reversal) ([3]; H69AR cells + 2 uM doxorubicin): 9.87% (inactive)
- viability [3, 6]: 98.1%
- viability [3, 7]: 108%
- inhibition [4]: -2.21% (inactive)
- inhibition [5]: 2.54% (inactive)

Compound: O=C(c1cnn2c1NC(c1ccco1)CC2C(F)(F)F)N1CCN(c2cccc(Cl)c2)CC1 (configuration not stated)
- viability [1]: 48.7% (inactive)
- viability [2]: 9.38% (active)
- differential viability (reversal) ([3]; H69AR cells + 2 uM doxorubicin): -61.4% (inactive)
- viability [3, 6]: 70.8%
- viability [3, 7]: 9.38%
- inhibition [4]: -6% (inactive)
- inhibition [5]: -2.22% (inactive)

Compound: O=C(Nc1ccc(Cc2ccncc2)cc1)C1CC1
- viability [1]: 88.2% (inactive)
- viability [2]: 99.5% (inactive)
- differential viability (reversal) ([3]; H69AR cells + 2 uM doxorubicin): 17.4% (inactive)
- viability [3, 6]: 82.1%
- viability [3, 7]: 99.5%
- inhibition [4]: -2.21% (inactive)
- inhibition [5]: 1.75% (inactive)

Compound: Cc1ccc(Nc2nnns2)cc1C
- viability [1]: 84.6% (inactive)
- viability [2]: 99.8% (inactive)
- differential viability (reversal) ([3]; H69AR cells + 2 uM doxorubicin): 10.1% (inactive)
- viability [3, 6]: 89.7%
- viability [3, 7]: 99.8%
- inhibition [4]: -1.04% (inactive)
- inhibition [5]: -3.02% (inactive)

Compound: O=C(c1cccnc1)N1CCN(Cc2ccc3c(c2)OCO3)CC1
- viability [1]: 89.6% (inactive)
- viability [2]: 95.8% (inactive)
- differential viability (reversal) ([3]; H69AR cells + 2 uM doxorubicin): 14.4% (inactive)
- viability [3, 6]: 81.4%
- viability [3, 7]: 95.8%
- inhibition [4]: -7.73% (inactive)
- inhibition [5]: 1.75% (inactive)

Compound: Cc1ccc(S(=O)(=O)Cn2nnnc2C(C(C)C)N2CCN(C(=O)c3ccco3)CC2)cc1 (configuration not stated)
- viability [1]: 94.8% (inactive)
- viability [2]: 91.3% (inactive)
- differential viability (reversal) ([3]; H69AR cells + 2 uM doxorubicin): 8.2% (inactive)
- viability [3, 6]: 83.1%
- viability [3, 7]: 91.3%
- inhibition [4]: -4% (inactive)
- inhibition [5]: -4.29% (inactive)

Compound: O=C(CN1CCN(c2ncc(C(F)(F)F)cc2Cl)CC1)Nc1ccc2c(c1)OCO2
- viability [1]: 85.7% (inactive)
- viability [2]: 93.2% (inactive)
- differential viability (reversal) ([3]; H69AR cells + 2 uM doxorubicin): 0.28% (inactive)
- viability [3, 6]: 92.9%
- viability [3, 7]: 93.2%
- inhibition [4]: 0.65% (inactive)
- inhibition [5]: -4.29% (inactive)

Compound: COc1ccc(-c2nc(C(N)=O)c3[nH]c(=O)n(-c4cccc(Cl)c4)c3n2)cc1OC
- viability [1]: 3.29% (active)
- viability [2]: 1.2% (active)
- differential viability (reversal) ([3]; H69AR cells + 2 uM doxorubicin): -0.93% (inactive)
- viability [3, 6]: 2.13%
- viability [3, 7]: 1.2%
- inhibition [4]: 6.23% (inactive)
- inhibition [5]: -0.33% (inactive)

Compound: O=c1cc(CSc2nnc(COc3ccc(Cl)cc3)o2)c2ccccc2[nH]1
- viability [1]: 86.8% (inactive)
- viability [2]: 90.2% (inactive)
- differential viability (reversal) ([3]; H69AR cells + 2 uM doxorubicin): -2.67% (inactive)
- viability [3, 6]: 92.9%
- viability [3, 7]: 90.2%
- inhibition [4]: -2.11% (inactive)
- inhibition [5]: -6.67% (inactive)

Compound: O=C(NC12CC3CC(CC(C3)C1)C2)N1CCN(C(=O)C2CCCO2)CC1 (configuration not stated)
- viability [1]: 111% (inactive)
- viability [2]: 95.6% (inactive)
- differential viability (reversal) ([3]; H69AR cells + 2 uM doxorubicin): 11.2% (inactive)
- viability [3, 6]: 84.4%
- viability [3, 7]: 95.6%
- inhibition [4]: -7.07% (inactive)
- inhibition [5]: 5.24% (inactive)

Compound: CCOC(=O)c1cc(-c2ccc(N)cc2)sc1N
- viability [1]: 92.5% (inactive)
- viability [2]: 93.4% (inactive)
- differential viability (reversal) ([3]; H69AR cells + 2 uM doxorubicin): 8.46% (inactive)
- viability [3, 6]: 84.9%
- viability [3, 7]: 93.4%
- inhibition [4]: -5.07% (inactive)
- inhibition [5]: -0.95% (inactive)

Compound: COc1cccc(Nc2c(F)c(F)c(F)c(F)c2C(=O)O)c1
- viability [1]: 92.2% (inactive)
- viability [2]: 99.7% (inactive)
- differential viability (reversal) ([3]; H69AR cells + 2 uM doxorubicin): 9.22% (inactive)
- viability [3, 6]: 90.5%
- viability [3, 7]: 99.7%
- inhibition [4]: -5.84% (inactive)
- inhibition [5]: -1.27% (inactive)

Compound: COc1ccc(N2CCN(c3oc(COc4ccccc4)nc3C#N)CC2)cc1
- viability [1]: 84.1% (inactive)
- viability [2]: 101% (inactive)
- differential viability (reversal) ([3]; H69AR cells + 2 uM doxorubicin): -2.02% (inactive)
- viability [3, 6]: 103%
- viability [3, 7]: 101%
- inhibition [4]: -5.19% (inactive)
- inhibition [5]: 0.95% (inactive)

Compound: CC(C)C(c1nnnn1C1CCCC1)N1CCCc2ccccc21 (configuration not stated)
- viability [1]: 80.3% (inactive)
- viability [2]: 84.5% (inactive)
- differential viability (reversal) ([3]; H69AR cells + 2 uM doxorubicin): -6.77% (inactive)
- viability [3, 6]: 91.2%
- viability [3, 7]: 84.5%
- inhibition [4]: 1.33% (inactive)
- inhibition [5]: -3.65% (inactive)

Compound: Nc1nc(SCc2nc3scc(-c4cccs4)c3c(=O)[nH]2)n[nH]1
- viability [1]: 77.5% (inactive)
- viability [2]: 93.4% (inactive)
- differential viability (reversal) ([3]; H69AR cells + 2 uM doxorubicin): -3.9% (inactive)
- viability [3, 6]: 97.3%
- viability [3, 7]: 93.4%
- inhibition [4]: -2.67% (inactive)
- inhibition [5]: 0.32% (inactive)

Compound: COc1cc2c(cc1NCc1ccccn1)oc1ccccc12
- viability [1]: 78% (inactive)
- viability [2]: 83.8% (inactive)
- differential viability (reversal) ([3]; H69AR cells + 2 uM doxorubicin): -10.3% (inactive)
- viability [3, 6]: 94.1%
- viability [3, 7]: 83.8%
- inhibition [4]: -4.13% (inactive)
- inhibition [5]: 5.08% (inactive)

Compound: COC(=O)c1ccc(CSc2nc3ccccc3c(=O)n2Cc2ccco2)o1
- viability [1]: 81.2% (inactive)
- viability [2]: 84.4% (inactive)
- differential viability (reversal) ([3]; H69AR cells + 2 uM doxorubicin): -7.85% (inactive)
- viability [3, 6]: 92.3%
- viability [3, 7]: 84.4%
- inhibition [4]: -4.94% (inactive)
- inhibition [5]: -1.11% (inactive)

Compound: CCOC(=O)c1ccc(NC(=O)N2CCN(CCc3ccccc3)CC2)cc1
- viability [1]: 91.7% (inactive)
- viability [2]: 101% (inactive)
- differential viability (reversal) ([3]; H69AR cells + 2 uM doxorubicin): 10.2% (inactive)
- viability [3, 6]: 90.4%
- viability [3, 7]: 101%
- inhibition [4]: -2.11% (inactive)
- inhibition [5]: -0.32% (inactive)

Compound: CCN(CC)C(=O)CSc1nnc(-c2cc(OC)cc(OC)c2)o1
- viability [1]: 84.1% (inactive)
- viability [2]: 93.9% (inactive)
- differential viability (reversal) ([3]; H69AR cells + 2 uM doxorubicin): 2.03% (inactive)
- viability [3, 6]: 91.9%
- viability [3, 7]: 93.9%
- inhibition [4]: -5.87% (inactive)
- inhibition [5]: 2.7% (inactive)
